Measured values reported in ChEMBL document CHEMBL1148752, “Dopamine/serotonin receptor ligands. 16.(1) Expanding dibenz[d,g]azecines to 11- and 12-membered homologues. Interaction with dopamine D(1)-D(5) receptors” (J Med Chem, 2007).
pKi: −log10 of the molar value.

Tests used:
D(1A) dopamine receptor = D(1A) dopamine receptor (Homo sapiens, UniProt P21728); test: Displacement of [3H]SCH 23390 from human dopamine D1 receptor
In short: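 Competition binding at cloned human receptors of the D1 family with [3H]SCH 23390 as radioligand; test ligand displacement expressed as Ki.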

D(2) dopamine receptor = D(2) dopamine receptor (Homo sapiens, UniProt P14416); test: Displacement of [3H]spiperone from human dopamine D2L receptor expressed in HEK293 cells; assay type: cell-based
Chain of D(2) dopamine receptor (P14416 whole entry): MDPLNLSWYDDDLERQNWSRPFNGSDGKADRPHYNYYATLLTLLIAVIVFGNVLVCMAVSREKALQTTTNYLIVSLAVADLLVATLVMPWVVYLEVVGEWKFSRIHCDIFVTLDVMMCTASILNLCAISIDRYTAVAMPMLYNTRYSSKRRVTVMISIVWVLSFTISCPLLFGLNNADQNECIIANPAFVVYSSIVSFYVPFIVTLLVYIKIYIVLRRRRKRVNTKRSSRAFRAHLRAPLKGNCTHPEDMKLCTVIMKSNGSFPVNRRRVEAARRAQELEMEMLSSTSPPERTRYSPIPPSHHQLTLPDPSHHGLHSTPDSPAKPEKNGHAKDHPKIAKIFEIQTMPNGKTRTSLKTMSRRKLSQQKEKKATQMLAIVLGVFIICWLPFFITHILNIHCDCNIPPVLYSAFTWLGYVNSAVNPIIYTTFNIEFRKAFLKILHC
In short: (§1)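 Competition binding at cloned human receptors of the D2 family with [3H]spiperone as radioligand; test ligand displacement expressed as Ki.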

D(3) dopamine receptor = D(3) dopamine receptor (Homo sapiens, UniProt P35462); test: Displacement of [3H]spiperone from human dopamine D3 receptor expressed in CHO cells; assay type: cell-based; in short: as §1
Chain of D(3) dopamine receptor (P35462 whole entry): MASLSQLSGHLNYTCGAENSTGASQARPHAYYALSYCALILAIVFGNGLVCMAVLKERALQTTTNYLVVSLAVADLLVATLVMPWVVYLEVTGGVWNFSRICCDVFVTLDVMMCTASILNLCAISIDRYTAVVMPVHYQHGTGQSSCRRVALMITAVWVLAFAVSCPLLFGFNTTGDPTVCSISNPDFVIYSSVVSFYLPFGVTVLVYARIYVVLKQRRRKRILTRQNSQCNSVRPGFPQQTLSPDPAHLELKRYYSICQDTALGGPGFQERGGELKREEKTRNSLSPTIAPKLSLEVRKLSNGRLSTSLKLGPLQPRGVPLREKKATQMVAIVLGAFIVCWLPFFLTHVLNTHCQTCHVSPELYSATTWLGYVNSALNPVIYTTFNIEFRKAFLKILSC

D(4) dopamine receptor = target: T1, D(4) dopamine receptor (Homo sapiens, UniProt P21917); test: Displacement of [3H]spiperone from human dopamine D4.4 receptor expressed in CHO cells; assay type: cell-based; in short: as §1
T1 sequence (P21917 whole entry): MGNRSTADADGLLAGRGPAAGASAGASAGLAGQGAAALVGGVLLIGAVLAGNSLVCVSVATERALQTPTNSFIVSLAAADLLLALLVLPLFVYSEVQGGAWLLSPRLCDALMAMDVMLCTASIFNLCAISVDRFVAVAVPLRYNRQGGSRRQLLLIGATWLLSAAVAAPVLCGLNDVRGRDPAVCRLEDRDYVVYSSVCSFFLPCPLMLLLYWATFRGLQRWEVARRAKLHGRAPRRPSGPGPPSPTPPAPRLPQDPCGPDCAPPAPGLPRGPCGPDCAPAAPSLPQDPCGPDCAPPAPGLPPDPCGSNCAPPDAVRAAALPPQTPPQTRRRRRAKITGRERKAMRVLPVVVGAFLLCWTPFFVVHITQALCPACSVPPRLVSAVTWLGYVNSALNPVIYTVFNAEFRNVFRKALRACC

D(1B) dopamine receptor = D(1B) dopamine receptor (Homo sapiens, UniProt P21918); test: Displacement of [3H]SCH 23390 from human dopamine D5 receptor expressed in HEK293 cells; assay type: cell-based
Chain of D(1B) dopamine receptor (P21918 whole entry): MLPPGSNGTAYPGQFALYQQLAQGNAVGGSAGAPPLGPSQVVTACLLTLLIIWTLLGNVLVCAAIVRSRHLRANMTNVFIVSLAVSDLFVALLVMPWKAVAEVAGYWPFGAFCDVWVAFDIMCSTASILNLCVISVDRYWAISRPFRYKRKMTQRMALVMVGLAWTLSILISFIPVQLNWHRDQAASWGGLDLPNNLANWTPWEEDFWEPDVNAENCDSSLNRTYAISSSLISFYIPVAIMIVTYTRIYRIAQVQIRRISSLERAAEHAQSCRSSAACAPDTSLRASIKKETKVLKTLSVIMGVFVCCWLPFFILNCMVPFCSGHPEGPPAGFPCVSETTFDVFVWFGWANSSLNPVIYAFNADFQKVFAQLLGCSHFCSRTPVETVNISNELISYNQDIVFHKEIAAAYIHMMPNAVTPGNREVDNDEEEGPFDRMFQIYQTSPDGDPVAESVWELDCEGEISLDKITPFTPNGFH

Chain of D(1A) dopamine receptor (P21728 whole entry): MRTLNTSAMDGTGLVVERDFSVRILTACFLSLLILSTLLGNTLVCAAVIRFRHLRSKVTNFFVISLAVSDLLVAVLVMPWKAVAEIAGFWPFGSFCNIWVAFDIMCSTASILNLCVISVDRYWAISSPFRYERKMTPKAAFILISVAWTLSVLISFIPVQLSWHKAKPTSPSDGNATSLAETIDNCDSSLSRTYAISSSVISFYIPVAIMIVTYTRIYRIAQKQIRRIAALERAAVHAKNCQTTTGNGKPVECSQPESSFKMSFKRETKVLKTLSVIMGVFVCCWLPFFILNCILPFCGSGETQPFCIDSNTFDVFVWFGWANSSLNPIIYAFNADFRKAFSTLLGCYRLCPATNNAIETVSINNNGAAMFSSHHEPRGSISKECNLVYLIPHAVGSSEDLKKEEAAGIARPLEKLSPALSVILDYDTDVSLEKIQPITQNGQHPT

| Structure (SMILES) | pKi (D(1A) dopamine receptor) | pKi (D(2) dopamine receptor) | pKi (D(3) dopamine receptor) | pKi (D(4) dopamine receptor) | pKi (D(1B) dopamine receptor) |
| --- | --- | --- | --- | --- | --- |
| COc1ccc2c(c1)CCCN(C)CCCc1ccccc1C2 | 7.63 | 6.76 | 5.87 | 5.54 | 7.28 |
| COc1ccc2c(c1)Cc1ccccc1CCCN(C)CC2 | 6.86 | 5.86 | 4.62 | 5.56 | 7.12 |
| CN1CCCc2cc(O)ccc2Cc2ccccc2CC1 | 7.86 | 6.29 | 5.21 | 5.65 | 7.77 |
| COc1ccc2c(c1)CCCN(C)CCc1ccccc1C2 | 7.53 | 7.60 | 5.50 | 5.96 | 7.26 |
| CN1CCCc2ccccc2Cc2ccc(O)cc2CCC1 | 7.08 | 6.42 | 5.40 | 6.37 | 7.02 |
| COc1cc2c(cc1Cl)CCN1CCCc3ccccc3C21 (stereo unspecified) | < 5.00 | < 5.00 | < 5.00 | < 5.00 | < 5.00 |
| CN1CCCc2ccccc2Cc2cc(O)ccc2CC1 | 7.15 | 7.20 | 6.11 | 5.43 | 7.16 |
| Oc1ccc2c(c1)CCCNCCc1ccccc1C2 | 6.54 | 6.07 | 5.16 | 5.37 | 6.50 |
| COc1ccc(CCN2CCCc3ccccc3C2)cc1Cl | < 5.00 | < 5.00 | < 5.00 | < 5.00 | < 5.00 |
| COc1ccc2c(c1)CCCN1CCCc3ccccc3C21 (stereo unspecified) | < 5.00 | < 5.00 | < 5.00 | < 5.00 | < 5.00 |

More lines, now with the values ahead:

| pKi (D(1A) dopamine receptor) | pKi (D(2) dopamine receptor) | pKi (D(3) dopamine receptor) | pKi (D(4) dopamine receptor) | pKi (D(1B) dopamine receptor) | Structure (SMILES) |
| --- | --- | --- | --- | --- | --- |
| 8.49 | 7.13 | 7.00 | 7.22 | 8.01 | CN1CCCc2ccccc2Cc2ccc(O)cc2CC1 |
| 7.73 | 7.06 | 6.29 | 6.57 | 8.34 | COc1ccc2c(c1)CCN(C)CCCc1ccccc1C2 |
| – | – | – | – | 7.27 | COc1ccc2c(c1)CCN(C)CCc1ccccc1C2 |
| 6.24 | 5.99 | 4.83 | 5.30 | 6.29 | COc1cc2c(cc1OC)Cc1ccccc1CCCN(C)CC2 |
